Data as given in ChEMBL document CHEMBL1150422, “Diarylmethyloxime and hydrazone derivatives with 5-indolyl moieties as potent inhibitors of tubulin polymerization” (Bioorg Med Chem, 2008).

Columns and labels:
[1] = test system: HT-29; experiment: Cytotoxicity against human HT29 cells after 72 hrs by XTT method; assay type: functional, cell-based; conditions: HT-29, 72 h
Outline: (§1)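 Cells were seeded in exponential growth per well: HeLa 1.5 × 10³, HT-29 3 × 10³, A-549 5 × 10³, HL-60 3 × 10³. Adherent lines were left to attach for 24 h at 37 °C in 5% CO₂. Cells were exposed to a range of compound concentrations for 72 h. XTT/PMS reagent was then added for 4 h, and absorbance was read at 490 nm against a 655 nm reference. IC50 is the concentration giving 50% inhibition of proliferation.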

[2] = organism: Bos taurus; experiment: Inhibition of calf brain tubulin polymerization at 20 uM after 20 mins
Outline: (§2)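 Microtubule protein (1.0 mg/mL) in 0.1 M MES, 1 mM EGTA, 1 mM MgCl₂, 1 mM β-ME, 1.5 mM GTP, pH 6.7 was preincubated with ligand for 30 min at 20 °C, then cooled on ice for 10 min. Assembly was triggered by moving from 4 °C to 37 °C. Inhibition was measured turbidimetrically at 450 nm after 20 min against a no-ligand control.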

[3] = test system: HeLa; experiment: Cytotoxicity against human HeLa cells after 72 hrs by XTT method; assay type: functional, cell-based
[4] = test system: A549; experiment: Cytotoxicity against human A549 cells after 72 hrs by XTT method; assay type: functional, cell-based; conditions: A549, 72 h
[5] = test system: HL-60; experiment: Cytotoxicity against human HL60 cells after 72 hrs by XTT method; assay type: functional, cell-based; conditions: HL-60, 72 h; outline: as §1
[6] = organism: Bos taurus; experiment: Inhibition of calf brain tubulin polymerization at 30 uM after 20 mins; outline: as §2
[7] = Inhibition of calf brain tubulin polymerization after 20 mins; set-up: species or system Bos taurus
Outline: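 Turbidity at 450 nm was followed using 1.0 mg/mL microtubule protein in 0.1 M MES, 1 mM EGTA, 1 mM MgCl₂, 1 mM β-ME, 1.5 mM GTP, pH 6.7, with a ligand-free control. Samples were preincubated for 30 min at 20 °C, iced for 10 min, and assembly was started by shifting from 4 °C to 37 °C. IC50 was read graphically at 20 min. At least two independent experiments used different protein preparations.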

[8] = organism: Bos taurus; experiment: Inhibition of calf brain tubulin polymerization at 40 uM after 20 mins; outline: as §2

inhibition [2] | inhibition [6] | IC50 [7] | inhibition [8] | Structure (SMILES) | IC50 [1] | IC50 [3] | IC50 [4] | IC50 [5]
42% |  |  |  | CCn1ccc2cc(C(O)c3cc(OC)c(OC)c(OC)c3)ccc21 (stereo unspecified) | > 1 µM | > 1 µM | > 10 µM | > 10 µM
 | 14% |  |  | COc1cc(/C(=N/NC(C)=O)c2ccc3c(ccn3C)c2)cc(OC)c1OC |  | 2.3 µM | > 10 µM | > 1 µM
86% |  | 18 µM |  | COc1cc(C(O)c2ccc3c(ccn3C)c2)cc(OC)c1OC (stereo unspecified) | > 1 µM | > 1 µM | > 10 µM | > 10 µM
 | 35% |  |  | COc1cc(/C(=N/N)c2ccc3c(ccn3C)c2)cc(OC)c1OC |  |  |  | > 10 µM
41% |  |  |  | COc1cc(/C(=N\OC(C)=O)c2ccc3c(ccn3C)c2)cc(OC)c1OC |  |  |  | > 10 µM
95% |  | 5.7 µM |  | CCn1ccc2cc(C(=O)c3cc(OC)c(OC)c(OC)c3)ccc21 |  | 0.016 µM | 0.14 µM | 0.034 µM
97% |  | 2.5 µM |  | COc1ccc(C(=O)c2cc(OC)c(OC)c(OC)c2)cc1O [PHENSTATIN] | 0.03 µM | 0.03 µM | 0.3 µM | 1.8 µM
 | 7% |  |  | CCn1ccc2cc(/C(=N\N)c3cc(OC)c(OC)c(OC)c3)ccc21 | > 1 µM | > 1 µM | > 10 µM | > 1 µM
10% |  |  |  | COc1cc(/C(=N/OC(=O)OC(C)(C)C)c2ccc3c(ccn3C)c2)cc(OC)c1OC | > 1 µM | > 1 µM | > 10 µM | > 1 µM
0% |  |  |  | CCn1ccc2cc(C(OC(C)=O)c3cc(OC)c(OC)c(OC)c3)ccc21 (stereo unspecified) | > 1 µM | > 1 µM | > 10 µM | > 10 µM
23% |  |  |  | COc1cc(/C(=N\O)c2ccc3c(ccn3C)c2)cc(OC)c1OC |  |  |  | 
17% |  |  |  | COc1cc(/C(=N\OC(=O)OC(C)(C)C)c2ccc3c(ccn3C)c2)cc(OC)c1OC | > 1 µM | > 1 µM | > 1 µM | > 1 µM
38% |  |  |  | COc1cc(/C(=N/OC(C)=O)c2ccc3c(ccn3C)c2)cc(OC)c1OC |  |  |  | > 10 µM
 | 82% | 1.8 µM |  | COc1cc(/C(=N/O)c2ccc3c(ccn3C)c2)cc(OC)c1OC | 0.33 µM | 0.36 µM | > 10 µM | 0.11 µM
87% |  | 5.9 µM |  | CCn1ccc2cc(/C(=N\O)c3cc(OC)c(OC)c(OC)c3)ccc21 | > 1 µM | > 1 µM | > 10 µM | > 1 µM
41% |  |  |  | COc1cc(C(OC(C)=O)c2ccc3c(ccn3C)c2)cc(OC)c1OC (stereo unspecified) | 0.26 µM | 0.0064 µM | > 10 µM | 0.24 µM
54% |  |  |  | CCn1ccc2cc(/C(=N/OC(C)=O)c3cc(OC)c(OC)c(OC)c3)ccc21 | > 10 µM | > 10 µM | > 10 µM | > 1 µM
 |  | 7.9 µM | 98% | COc1cc(C(=O)c2ccc3c(ccn3C)c2)cc(OC)c1OC |  | 0.034 µM | 0.12 µM | 
20% |  |  |  | CN/N=C(/c1cc(OC)c(OC)c(OC)c1)c1ccc2c(ccn2C)c1 | > 1 µM | > 1 µM | > 1 µM | > 1 µM
26% |  |  |  | CCn1ccc2cc(/C(=N\OC(C)=O)c3cc(OC)c(OC)c(OC)c3)ccc21 | > 1 µM | > 1 µM | > 10 µM | > 1 µM

Structure (SMILES) | inhibition [2] | inhibition [6] | IC50 [7] | inhibition [8] | IC50 [1] | IC50 [3] | IC50 [4] | IC50 [5]
COc1ccc(/C=C\c2cc(OC)c(OC)c(OC)c2)cc1O [COMBRETASTATIN A4] |  |  | 3 µM |  | 0.002 µM |  |  | 
